Results: PMC3646584 (Journal of medicinal chemistry, 2013)

Columns and labels:
[1] = test system: Jurkat, HT-29, and HeLa cells; test: Cell cycle analysis by flow cytometry; assay type: cell-based, human; details: for lowest concentration giving a rise in G2/M cells: 24 h treatment
How it was run: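 Cells were treated for 24 h with graded compound concentrations (HeLa: 5 × 10^5 exponentially growing cells). They were collected, fixed in ice-cold 70% ethanol, and treated with lysis buffer containing RNase A and 0.1% Triton X-100. After PI staining, DNA content was read by flow cytometry. Cell-cycle phase percentages came from DNA histogram analysis.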

[2] = test system: HeLa cells; test: Mitochondrial membrane potential; assay type: cell-based, human; details: JC-1, 24 or 48 h
How it was run: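 HeLa cells exposed to the test compound at the stated concentrations for 24 or 48 h, with DMSO at no more than 0.25%, then stained with the lipophilic cationic dye JC-1 to monitor mitochondrial membrane potential. Values are the mean ± SEM of three independent experiments.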

[3] = test system: HeLa cells; test: Annexin-V/PI apoptosis assay; assay type: cell-based, human; details: 24 or 48 h, concentration- and time-dependent
[4] = test system: HeLa cells; test: ROS production; assay type: cell-based, human; details: HE or H2-DCFDA, 24 or 48 h
How it was run: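 After 24 or 48 h exposure to the test compound (DMSO at most 0.25%), cells were stained with hydroethidine (HE) or H2-DCFDA and ROS were read by flow cytometry. Results are the mean ± SEM from three independent experiments.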

[5] = Cytotoxicity for resting peripheral blood lymphocytes; assay type: cell-based; details: human
How it was run: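 Donor PBLs were separated on a Lymphoprep gradient, washed, and kept overnight in RPMI-1640 with 10% FBS. Nonadherent cells were resuspended at 5 × 10^5 cells/mL without PHA (resting) and exposed to graded compound for 72 h. Viability was read by MTT. IC50 is given as mean ± SEM from three separate experiments.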

[6] = Cytotoxicity for PHA-stimulated peripheral blood lymphocytes; assay type: cell-based; details: human, PHA-stimulated (proliferating) peripheral blood lymphocytes
How it was run: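 PBLs from healthy donors were isolated on a Lymphoprep gradient, washed, and rested overnight at 1.0 × 10^6 cells/mL in RPMI-1640 with 10% FBS. Nonadherent cells were reseeded at 5 × 10^5 cells/mL in growth medium containing 2.5 μg/mL PHA. Graded compound was added and viability read by MTT after 72 h. IC50 is given as mean ± SEM of three separate experiments.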

[7] = test system: panel of seven human cancer cell lines; test: Antiproliferative activity across the panel of seven human cancer cell lines; assay type: cell-based; details: read-out: IC50 values across the cell line panel
How it was run: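 Jurkat, SEM and HL-60 cells were grown in RPMI-1640; MCF-7, A549, HeLa and HT-29 cells in DMEM; both with 10% FBS plus penicillin/streptomycin. 8 × 10^3 cells/well were held 18 h at 37 °C, 5% CO2, then given fresh medium with graded compound (DMSO ≤0.25%) for 72 h. Viability was read by MTT. […] Mean ± SE, ≥3 independent experiments.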

[8] = test system: HeLa cells; test: Western blot analysis of cell cycle and apoptosis proteins; assay type: cell-based, human
How it was run: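 HeLa cells were treated for 24 or 48 h. They were washed twice in ice-cold PBS and lysed on ice for 30 min, and the lysates were cleared at 15000g, 4 °C, 10 min. Protein was measured by BCA, and 20 μg per lane was run on 7.5–15% SDS–PAGE, then blotted to PVDF and blocked overnight at 4 °C. Membranes were probed 2 h at room temperature for cyclin B, p-cdc2 Tyr15, PARP and Xiap, with peroxidase secondary for 60 min and ECL detection. They were stripped and reprobed for β-actin.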

[9] = test system: BNL 1ME A.7R.1 allografts; test: Syngeneic hepatocellular carcinoma allograft model; assay type: in vivo, Balb/c mice; details: 5 mg/kg ip daily for seven days
How it was run: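 Male Balb/c mice, 8 weeks old, received 10^7 syngeneic hepatocarcinoma cells in 200 μL sterile PBS subcutaneously in the dorsal region. At ~100 mm3, fifteen mice were randomised into three groups of five. Groups got vehicle (0.9% NaCl, 5% PEG 400, 0.5% Tween 80), test compound, or reference, each at 5 mg/kg ip daily for 7 days. Body weight was tracked as mean ± SEM; two-sided Student's t test.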

[10] = test system: A549; test: In vitro cell growth inhibition; assay type: cell-based; details: Homo sapiens
[11] = test system: A549-T12; test: Cell growth inhibition, drug-resistant cell line study; assay type: cell-based, human; details: for IC50: Homo sapiens; for resistance ratio: IC50 A549-T12 / IC50 A549
How it was run: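 Cells seeded at 8 × 10^3 per well and preincubated 18 h at 37 °C in humidified 5% CO2. Medium then replaced with fresh medium holding test compound at several concentrations (10 mM DMSO stocks; final DMSO ≤0.25%) for 72 h at 37 °C. Viability by MTT. […] Parental A549 grown in DMEM with 10% FBS.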

Compound | lowest concentration giving a rise in G2/M cells [1] [nM] | proportion of cells with depolarized mitochondria [2] | annexin-V-positive cells vs control [3] | ROS production vs control cells [4] | IC50 at 72 h [5] [nM] | cells arrested in G2/M ([1]; 24 h, at higher concentrations) | IC50 at 72 h [6] [nM] | IC50 [7] [nM] | cyclin B expression ([8]; 10 or 100 nM, 24 or 48 h) | expression of phosphorylated cdc2 (Tyr15) ([8]; 10 or 100 nM, 24 or 48 h) | concentration at which PARP cleavage was detectable ([8]; 24 h) [nM] | Xiap expression ([8]; 24 h, even at 10 nM) | caspase activation ([8]; Western blot, HeLa) | body weight change during treatment [9] | IC50 [10] [nM] | IC50 [11] [nM] | resistance ratio [11]
COC(=O)c1sc2nc(C)ccc2c1Nc1cc(OC)c(OC)c(OC)c1 [4n, Methyl 6-Methyl-3-[(3,4,5-trimethoxyphenyl)amino]thieno[2,3-b]pyridine-2-carboxylate] | 20 | time- and concentration-dependent increase | accumulation of annexin-V-positive cells | induced the production of significant amounts of ROS | > 10000 | – | – | – | – | – | – | – | – | – | – | – | –
COC(=O)c1sc2cc(OC)ccc2c1Nc1cc(OC)c(OC)c(OC)c1 [4i, Methyl 6-Methoxy-3-[(3,4,5-trimethoxyphenyl)amino]-1-benzo-[b]thiophene-2-carboxylate] | 20 | time- and concentration-dependent increase | accumulation of annexin-V-positive cells | induced the production of significant amounts of ROS | > 10000 | more than 80% | 2800 ± 1200 | 0.28 to 10 | no significant variations | dramatic decrease | 10 | almost eliminated | induced proteolytic cleavage of caspase-9 and caspase-3 | only a small decrease in body weight | – | – | –
COC(=O)c1sc2ncccc2c1Nc1cc(OC)c(OC)c(OC)c1 [4l, Methyl 3-[(3,4,5-Trimethoxyphenyl)amino]thieno[2,3-b]pyridine-2-carboxylate] | – | – | – | – | – | – | – | – | – | – | – | – | – | – | 8.5 ± 1.9 | 12.6 ± 2.9 | 1.5
CCOC(=O)c1sc2ncccc2c1Nc1cc(OC)c(OC)c(OC)c1 [4m, Ethyl 3-[(3,4,5-Trimethoxyphenyl)amino]thieno[2,3-b]pyridine-2-carboxylate] | – | – | – | – | – | – | – | – | – | – | – | – | – | – | 16.2 ± 4.4 | 19.5 ± 2.3 | 1.2
